The values that follow come from PMC2999657 (Biochemistry, 2010).

A short description of series [1]: Spontaneous hydrolysis in neutral aqueous buffer. It is filed as physicochemical. Particulars: pH 7.5, 25 °C. The method, boiled down:
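Test compounds were diluted from concentrated acetonitrile stocks to ≤5% acetonitrile in 20 mM MOPS, pH 7.5, at 25 °C, and their hydrolysis without enzyme was followed by UV-vis. Full progress curves were fit to a pseudo-first-order equation by nonlinear least squares, and triplicate rate constants were averaged. The clavulanic acid reference (85 μM) was run in 25 mM MOPS, pH 7.5, at 25 °C, read at 260 nm.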

Series [2] deals with class D OXA-1 β-lactamase (Escherichia coli, UniProt P13661). The series is described as follows: OXA-1 β-lactamase hydrolysis and inhibition. It is filed as biochemical.
The target of series [3] is T1, P99 β-lactamase (Enterobacter cloacae, UniProt P05364). It is filed as biochemical. The settings on record: pH range 6.0–9.5, 25 °C, ionic strength 1.0.
In another series the target is class C ampC β-lactamase (Escherichia coli, UniProt P00811). The series is described as follows: ampC β-lactamase substrate activity. It is filed as biochemical.
For a further series, the target named is class C P99 β-lactamase (Enterobacter cloacae, UniProt P05364). The class given is biochemical. Particulars: steady state turnover by P99 β-lactamase, 20 mM MOPS pH 7.5, 25 °C.
Series [4] can be described thus: pKa determination by spectrophotometric titration. It is filed as physicochemical. Particulars: spectrophotometric titration at 233 nm, 25 °C, ionic strength 1.0.
The target in series [5] is Actinomadura R39 DD-peptidase (Actinomadura sp., UniProt P39045). The series is described as follows: Hydrolysis in the presence of R39 DD-peptidase. The class given is biochemical.
The target in series [6] is Streptomyces R61 DD-peptidase (Streptomyces sp., UniProt P15555). The series is described as follows: Hydrolysis in the presence of R61 DD-peptidase. The class given is biochemical. Particulars: enzyme 0.5 μM.
For series [7] the following is noted: in dioxane/water; cited from earlier work.
The target of series [8] is T1, P99 β-lactamase. The series is described as follows: P99 β-lactamase activity with time after incubation with compound. The class given is biochemical. The settings on record: enzyme 0.25 μM, compound 100 μM.

Sequence of class D OXA-1 β-lactamase (P13661 26-276): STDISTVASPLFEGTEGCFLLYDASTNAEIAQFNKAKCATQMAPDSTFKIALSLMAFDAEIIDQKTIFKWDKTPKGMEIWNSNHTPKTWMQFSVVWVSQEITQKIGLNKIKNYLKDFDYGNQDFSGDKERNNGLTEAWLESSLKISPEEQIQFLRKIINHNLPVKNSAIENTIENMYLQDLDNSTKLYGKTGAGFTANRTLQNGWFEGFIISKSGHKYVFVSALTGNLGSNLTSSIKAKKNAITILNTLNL
T1 sequence (P05364 21-381): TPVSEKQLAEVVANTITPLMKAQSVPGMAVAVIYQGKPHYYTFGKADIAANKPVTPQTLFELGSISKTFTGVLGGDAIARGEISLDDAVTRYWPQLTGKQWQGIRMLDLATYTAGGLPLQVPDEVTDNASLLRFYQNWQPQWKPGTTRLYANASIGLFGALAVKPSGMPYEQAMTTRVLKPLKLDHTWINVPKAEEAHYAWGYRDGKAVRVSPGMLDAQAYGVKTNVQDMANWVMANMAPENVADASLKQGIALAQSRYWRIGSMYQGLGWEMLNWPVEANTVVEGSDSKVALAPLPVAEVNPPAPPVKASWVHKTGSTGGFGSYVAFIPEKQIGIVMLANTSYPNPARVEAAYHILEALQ
Sequence of class C P99 β-lactamase (P05364 21-381): as above
Sequence of Streptomyces R61 DD-peptidase (P15555 32-406): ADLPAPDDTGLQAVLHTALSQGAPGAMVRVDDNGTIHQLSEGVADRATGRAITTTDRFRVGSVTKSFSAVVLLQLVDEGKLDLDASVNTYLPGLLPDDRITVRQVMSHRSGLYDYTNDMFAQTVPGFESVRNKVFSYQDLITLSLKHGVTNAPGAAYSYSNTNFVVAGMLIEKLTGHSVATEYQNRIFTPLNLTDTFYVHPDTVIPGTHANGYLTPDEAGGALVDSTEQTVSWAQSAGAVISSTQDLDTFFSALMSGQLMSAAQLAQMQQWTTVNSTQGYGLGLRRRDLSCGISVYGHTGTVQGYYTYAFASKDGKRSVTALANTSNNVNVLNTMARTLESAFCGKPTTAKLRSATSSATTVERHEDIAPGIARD
Sequence of Actinomadura R39 DD-peptidase (P39045 50-538): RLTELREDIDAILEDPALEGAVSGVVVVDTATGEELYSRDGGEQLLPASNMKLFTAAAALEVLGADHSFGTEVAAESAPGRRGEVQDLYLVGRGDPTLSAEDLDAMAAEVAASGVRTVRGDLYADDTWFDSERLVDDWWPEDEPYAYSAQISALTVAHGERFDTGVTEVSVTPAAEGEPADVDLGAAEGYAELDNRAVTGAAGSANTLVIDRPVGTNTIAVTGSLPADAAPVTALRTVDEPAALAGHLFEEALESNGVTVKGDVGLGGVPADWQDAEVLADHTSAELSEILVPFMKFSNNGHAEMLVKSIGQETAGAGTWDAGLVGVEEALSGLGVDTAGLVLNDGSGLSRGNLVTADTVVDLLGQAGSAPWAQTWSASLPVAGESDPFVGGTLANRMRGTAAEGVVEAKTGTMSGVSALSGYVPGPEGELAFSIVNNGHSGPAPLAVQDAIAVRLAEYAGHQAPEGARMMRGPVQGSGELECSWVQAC
Sequence of class C ampC β-lactamase (P00811 20-377): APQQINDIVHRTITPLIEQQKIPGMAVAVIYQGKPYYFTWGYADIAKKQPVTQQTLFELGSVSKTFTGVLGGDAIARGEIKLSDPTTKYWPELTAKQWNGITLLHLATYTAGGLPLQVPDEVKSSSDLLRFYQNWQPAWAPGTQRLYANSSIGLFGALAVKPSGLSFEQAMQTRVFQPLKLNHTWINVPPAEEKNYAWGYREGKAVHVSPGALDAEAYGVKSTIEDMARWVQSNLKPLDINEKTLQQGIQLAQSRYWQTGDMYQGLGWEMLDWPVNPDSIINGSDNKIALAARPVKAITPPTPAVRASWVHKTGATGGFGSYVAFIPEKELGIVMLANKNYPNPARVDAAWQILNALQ

As to `O=C(NOC(=O)C(O)Cc1ccccc1)OCc1ccccc1` (stereo not shown) [Compound 7, N-(Benzyloxycarbonyl)-O-(2-hydroxy-3-phenylpropanoyl)hydroxylamine], the “ksp, rate constant of spontaneous hydrolysis” value in series [1] (20 mM MOPS) is listed as “(8.2 ± 0.8) × 10^−5 s^−1”. For the same compound, the “fast reversible or slow inhibition of the OXA-1 enzyme” value in series [2] is “no significant fast reversible or slow inhibition”. In series [2] (20 mM MOPS, 50 mM NaHCO3, 0.1 % gelatin, pH 7.5), the “hydrolysis catalyzed by OXA-1” value is given as “did not catalyze hydrolysis”. Besides, the “pKa for decreasing activity in pH-rate profile” value at P99 β-lactamase [3] stood at 7.6 ± 0.2. For the same compound, at class C ampC β-lactamase, the “substrate activity with ampC β-lactamase” value is “good substrate”. Moreover, at class C P99 β-lactamase, the Km was 71 ± 10 µM. For the same compound, in series [4], the “pKa (acidic NH proton)” value came out at 7.58 ± 0.03. The “substrate activity with R39 DD-peptidase” value in [5] is recorded as “not substrates”. Further, in series [6], the “substrate activity with R61 DD-peptidase” value is given as “not substrates”.
Consider `O=C(NOC(=O)C(O)Cc1ccccc1)OCc1ccccc1` (stereo not shown) [Compound 8, N-(Benzyloxycarbonyl)-O-(2-hydroxy-3-phenylpropanoyl)hydroxylamine], for which the Km on class C P99 β-lactamase was found to be 340 ± 60 µM.
As to `O=C(O)[C@H]1/C(=C/CO)O[C@@H]2CC(=O)N21` [clavulanic acid, reference compound], the “spontaneous hydrolysis rate constant” value in series [1] (85 μM in 25 mM MOPS buffer, monitored at 260 nm) came to 8e-05 s⁻¹.
`O=[N+]([O-])c1ccc(O)cc1` [p-nitrophenol]: the pKa in series [7] was 9.4.
Consider “N-(Benzyloxycarbonyl)-O-(1-D-carboxy-ethoxycarbonyl)hydroxylamine [2 (R = CH2Ph, R′=Me)]”, for which, at P99 β-lactamase [8], the “enzyme activity against cephalothin with time after mixing” value is on record as “initial loss of enzyme activity, measured against the good substrate, cephalothin, followed by a slower restoration of activity”.
